Bioassay records from PubChem BioAssay.
OX1R antag-1: OX1R (HCRTR1) antagonists, primary screen, fluorescence, CHO/OX1R cells, Fluo-8 calcium, orexin A; hit rate 0.43% among 330,000; Fluo-8 calcium fluorescence; Orexin/Hypocretin receptor type 1 (Homo sapiens), O43613; inhibition, % at 5 µM;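 active = inhibition above its plate's threshold, mean inhibition of all tested compounds on the plate plus 3 SD, cut at about 37% in these data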;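 also: 0% = orexin A challenge wells and 100% = SB-334867-A antagonist wells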
OX1R antag-2: antagonists of human orexin 1 receptor (OX1R); Orexin/Hypocretin receptor type 1 (Homo sapiens), O43613; OX1R-expressing cells, FRET antagonist read-out; inhibition, % at 6.6 µM; hit rate 1.8% among 330,000; in the data active = inhibition mostly above about 38%, no sharp cut-off; inactive = mostly below about 40%;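 also: 0% = agonist challenge alone and 100% = reference antagonist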
GPR7 antag: GPR7 receptor antagonists, primary screen, cell-based, fluorescence, single concentration. Neuropeptides B/W receptor type 1 (Homo sapiens), P48145. GPR7-expressing cells, fluorescence antagonist assay. inhibition, % at 4.4 µM. hit rate 1.1% among 290,000. AID 1861, 2009; in the data active = inhibition above about 16%, passing the limit was not always enough;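 also: cells stimulated with the agonist NPW; 0% = agonist with vehicle and 100% = vehicle without agonist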
CHO parental Ca: ATP-evoked calcium signal inhibitors, parental CHO, primary screen, counter-screen for OX1R antagonist project, cell-based, fluorescence, Fluo-8 calcium dye | parental CHO-K1, ATP-induced calcium, Fluo-8 fluorescence | inhibition, % at 5.6 µM | hit rate 0.63% among 330,000 | AID 463079, 2010;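 active = inhibition above that plate's mean sample inhibition plus 3 SD, cut at about 26% in these data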;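 also: 0% = ATP-challenged DMSO wells and 100% = DMSO wells without ATP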
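Test system: untransfected parental CHO cell line. Compound: one dose, 5.6 µM nominal. Detection: intracellular calcium via Fluo-8 no-wash fluorescent dye. Measure: % inhibition. Benchmarks: ATP-challenged DMSO wells low, unchallenged DMSO wells high.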
TAAR1 agonist: human TAAR1 agonists, primary screen, Fluo-8 calcium fluorescence, CHO RD-HGA16 cells. Trace amine-associated receptor 1 (Homo sapiens), Q96RJ0. vehicle wells 0%, saturating PEA agonist 100%. activation, % at 3 µM. hit rate 0.99% among 360,000. AID 624467, 2012;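 active = activation above the mean activation of all test compounds in the run plus 3 SD, cut at about 38% in these data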
Target sequence (Q96RJ0 whole entry, looked up): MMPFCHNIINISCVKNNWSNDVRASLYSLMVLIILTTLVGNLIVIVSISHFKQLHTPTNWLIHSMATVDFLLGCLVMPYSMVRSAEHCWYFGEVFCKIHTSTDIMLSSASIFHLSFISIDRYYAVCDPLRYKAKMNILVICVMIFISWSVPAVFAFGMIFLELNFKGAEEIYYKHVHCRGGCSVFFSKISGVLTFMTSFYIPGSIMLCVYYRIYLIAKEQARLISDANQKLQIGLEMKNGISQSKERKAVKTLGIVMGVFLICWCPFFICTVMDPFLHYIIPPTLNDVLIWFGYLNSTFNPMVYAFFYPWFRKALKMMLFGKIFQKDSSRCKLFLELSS
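System: CHO RD-HGA16 cells carrying human TAAR1 plus Gα16; Incubation: 17-24 h seeding, 75 min 37 °C dye, 30 min RT; Measured by: Fluo-8 fluorescence, 5 s baseline then 140 s kinetic read; Control set: DMSO and PEA EC100; Replication: single well for each compound.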
TAAR1 antag: human TAAR1 antagonists, primary screen, Fluo-8 calcium fluorescence, CHO RD-HGA16 cells; Trace amine-associated receptor 1 (Homo sapiens), Q96RJ0; antagonist; inhibition, % at 3 µM; hit rate 1.5% among 360,000; AID 624466, 2012;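 active = inhibition above a per-plate cutoff, the mean inhibition of test compounds on that plate plus 3 SD, cut at about 49% in these data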;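 also: 0% = DMSO plus EC80 beta-PEA response and 100% = DMSO alone without agonist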
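System: CHO RD-HGA16 cells bearing hTAAR1. Reagent: EC80 β-phenethylamine stimulus. Schedule: seeding 17-24 h prior, 75-min 37 °C, 30-min RT dye loading. Signal: Fluo-8 intracellular calcium dye fluorescence, real-time kinetic reads. Read-out: % inhibition from peak post-agonist over basal fluorescence ratio. Benchmarks: vehicle wells and EC80 agonist wells. Replicates: n of 1.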
GPR7 antag conf: GPR7 receptor antagonists, confirmation, cell-based, fluorescence, single concentration. AID 1952, 2009. shares compounds with GPR7 antag. hit rate 52% among 2,400. GPR7-expressing cells, calcium fluorescence antagonist mode. inhibition, % at 4.4 µM; in the data active = inhibition above about 24%;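 also: stimulated with the GPR7 agonist NPW; 0% = agonist plus vehicle and 100% = vehicle alone without agonist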
MCHR1 antag: MCHR1 antagonists in cells, counter-screen for GPR7 antagonist project, cell-based, fluorescence, human | inhibition, % at 4.4 µM | shares compounds with GPR7 antag | MCHR1-expressing cells, fluorescence antagonist assay | hit rate 62% among 2,400; in the data active = inhibition above about 22%;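 also: 0% = vehicle with agonist and 100% = vehicle without agonist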
Starred values were filed as active, the others as inactive; nt = not tested or not shown. This is a sample that favours compounds with a hit; in the whole collection about 4.5% have one here.

SMILES	OX1R antag-1	OX1R antag-2	GPR7 antag	CHO parental Ca	TAAR1 agonist	TAAR1 antag	GPR7 antag conf	MCHR1 antag
CCC(C)NCCOCCOc1ccc(Cl)c(C)c1C (stereo unspecified)	-19	7	21*	-12	9	14	24*	25*
Cc1c(C)c2c(OCC(=O)O)cc3c(c2oc1=O)CCC(C)(C)O3	1	13	-22	-4	5	-5	nt	nt
Nc1cccc(Oc2ccc3c(c2)C(=O)N(CCO)C3=O)c1	nt	nt	nt	nt	0	-4	nt	nt
CC(C)c1cc(N2CCN(C(=O)c3ccco3)CC2)n2c(nc3ccccc32)c1C#N	-29	17	25*	-20	5	29	-9	3
CNc1ccc(Oc2nc([N+](=O)[O-])nn2C)cc1	-1	55	-2	1	1	-1	nt	nt
O=[N+]([O-])c1ccc(N2CCSCC2)cc1	-2	28	29*	-12	15	10	5	6
COc1ccccc1CC(=O)Nc1ccc2c(c1)C(=O)NC2=O	0	17	33*	4	1	3	23	16
COc1cccc(-c2nn(C)c3sc(C(=O)NCc4ccc5c(c4)OCO5)cc23)c1	-24	23	-2	-8	3	-3	nt	nt
CN(C)S(=O)(=O)c1cccc(COC(=O)c2ccc3c(c2)OCO3)c1	-9	22	9	-7	2	22	nt	nt
CCCn1c(SCC(=O)N(C)CC(=O)Nc2ccc(C)cc2)n[nH]c1=O	0	12	nt	-8	0	8	nt	nt
CCC1(C)CC2(CCCN(CCC(O)(c3ccccc3)c3ccccc3)C2)CCO1 (stereo unspecified)	-33	10	26*	-21	-2	-25	16	16
O=C(c1cnccn1)N(Cc1ccco1)C1(C(=O)NC2CCCC2)CCCCC1	-12	9	40*	-10	4	-10	31*	16
CCc1ccc(C(C)NC(=S)NCc2ccc(F)cc2)cc1 (stereo unspecified)	0	15	31*	14	40*	44	43*	75*
CC1(C)CSC(=NCc2ccccc2)N1C(=O)c1cccc([N+](=O)[O-])c1	20	10	71*	2	33	25	75*	82*
CC(=O)Nc1ccc(NC(=O)c2csc([C@@H]3C[C@H](O)[C@@H](CO)O3)n2)cc1	nt	nt	nt	nt	1	7	nt	nt
O=S(=O)(c1ccc(OC(F)(F)F)cc1)N1CCCC(N2CCOCC2)C1 (stereo unspecified)	-8	5	-18	-7	5	-4	nt	nt
Cc1ccc(CN=c2c([N+](=O)[O-])nn(-c3ccc4c(c3)OCCO4)n2O)cc1	-40	35	-2	-18	1	-8	nt	nt
Cn1c(=O)c([N+](=O)[O-])c(Cl)c2ccccc21	nt	nt	26*	nt	0	-2	51*	76*
Cc1ccc(C)c(N2CCN(CCCNC(=O)CCC(=O)N3CCOc4ccc(Cl)cc43)CC2)c1	-8	-4	29*	-12	9	3	50*	79*
C=CCNC(=O)c1oc2ccc(S(=O)(=O)N3CCC4(CC3)OCCO4)cc2c1C	-19	7	-15	-12	11	-11	nt	nt
CC(=O)Nc1ccc(C(=O)OCC(=O)NC(=O)NCc2ccccc2)cc1	nt	nt	nt	nt	5	-7	nt	nt
O=C(NC(NC(=S)Nc1c(Cl)cccc1Cl)C(Cl)(Cl)Cl)OCc1ccccc1 (stereo unspecified)	-5	15	27*	-16	12	36	26*	44*
